Where no end group is shown, it is not given here.
Columns and labels:
Type in all cases: physicochemical
[1] = Particle morphology by atomic force microscopy; conditions: nanostructures immobilized on poly-L-lysine coated mica, room temperature
[2] = Critical aggregation concentration, Nile red assay; conditions: Nile red fluorescence (Ex550/Em635), PBS pH 7.4, 0.1 to 500 μg/mL, overnight incubation at room temperature; intersection of two linear fits
[3] = Particle morphology and size by transmission electron microscopy; conditions: 0.1 mg/mL in HEPES 10 mM, negative staining with 2% uranyl acetate
Summary of the method: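 Applies to peptide–pNIPAm self-assembled particles. Samples at 0.1 mg/mL in 10 mM HEPES are applied to prewarmed carbon-coated copper grids for 2 min, and excess liquid is blotted off with filter paper. Grids are negatively stained with 2% uranyl acetate for 45 s and dried 10 min at room temperature. Morphology and size are then read from TEM images.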

Row | Substance | particle diameter by AFM [1] [nm] | critical aggregation concentration (CAC) [2] | particle size by TEM [3]
1 | Ac-AAVVLLLWGQAEPDRAHYNIVTF [HPV-SA] | ~100 | ca. 15 μM | 
2 | HPV16 E7_43–57-poly(DMAm) [HPV-pDMAm] |  |  | no particles
3 | HPV16 E7_43–57-poly(NIPAm) [HPV-pNIPAm] |  |  | 20–80 nm
4 | OVA250–264-poly(NIPAm) [OVA-pNIPAm] |  |  | 20–80 nm

— publication PMC5415879 (Molecular Pharmaceutics, 2017)
